Bioassay records (PubChem BioAssay)
Sampled rows, rich in hits. Any-hit rate of the full collection: about 2.4%.
MOR-DOR inv ag – mu-delta opioid heterodimer inverse agonism | cell-based MOR-DOR heterodimer luminescence | inhibition, % at 9.3 µM | P35372+P41143 | 0.21% of 340,000 active | AID 504357; in the data active means inhibition above about 22%, passing the limit was not always enough
Target sequence (P35372 whole entry, looked up): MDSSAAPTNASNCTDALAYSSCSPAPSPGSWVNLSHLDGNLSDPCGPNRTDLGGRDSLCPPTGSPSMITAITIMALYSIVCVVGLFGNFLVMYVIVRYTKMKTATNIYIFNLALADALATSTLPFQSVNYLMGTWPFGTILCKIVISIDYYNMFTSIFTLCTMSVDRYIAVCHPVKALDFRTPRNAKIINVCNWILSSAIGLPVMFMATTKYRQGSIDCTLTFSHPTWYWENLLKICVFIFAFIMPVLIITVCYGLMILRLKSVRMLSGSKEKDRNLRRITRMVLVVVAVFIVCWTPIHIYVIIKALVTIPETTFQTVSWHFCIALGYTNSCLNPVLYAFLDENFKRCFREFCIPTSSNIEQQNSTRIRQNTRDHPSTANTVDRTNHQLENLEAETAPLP
Target sequence (P41143 whole entry, looked up): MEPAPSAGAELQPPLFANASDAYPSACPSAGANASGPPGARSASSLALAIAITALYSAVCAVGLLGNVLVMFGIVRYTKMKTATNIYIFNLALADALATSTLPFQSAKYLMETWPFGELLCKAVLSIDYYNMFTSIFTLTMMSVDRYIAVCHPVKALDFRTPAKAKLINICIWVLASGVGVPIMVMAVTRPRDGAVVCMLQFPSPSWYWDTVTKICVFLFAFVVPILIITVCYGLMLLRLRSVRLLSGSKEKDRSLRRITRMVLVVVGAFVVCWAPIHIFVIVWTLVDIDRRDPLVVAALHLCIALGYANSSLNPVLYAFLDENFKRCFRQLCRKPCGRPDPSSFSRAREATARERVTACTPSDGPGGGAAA
HTR5A ag ctr – HTR5A agonism, opioid heterodimer counter-screen; HTR5A agonist assay, luminescence, cell-based; activation, % at 9.3 µM; 0.61% of 340,000 active; in the data active means activation mostly above about 9.5%, no sharp cut-off; inactive means mostly below about 7.6%
MC4R antagonist – antagonists of human melanocortin 4 receptor (MC4R). P32245. MC4R-expressing cells, MTII-stimulated cAMP, LANCE TR-FRET. inhibition, % at 6.5 µM. 0.48% of 360,000 active. AID 540295;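 active means inhibition above its plate's cutoff, the mean of tested wells on that plate plus 3 SD, cut at about 29% in these data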
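Material – human MC4R-expressing U2OS cells · Repeats – no replicates · Detection – TR-FRET with Eu-cAMP and labeled anti-cAMP, 671 nm · Times – compound 30 min, challenge 1 h, detection 1 h · Compound – single nominal compound dose of 6.5 µM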
MC4R ag barr – activates human MC4R beta-arrestin recruitment; P32245; U2OS MC4R beta-arrestin complementation, luminescence; percent of melanotan II response, DMSO zero; activation, % at 8.9 µM; 0.98% of 360,000 active; AID 540308;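 active means activation above a per-plate cutoff, the mean activation of sample wells on that plate plus 3 SD, cut at about 8% in these data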
OPRM1-OPRD1 ag – OPRM1-OPRD1 heterodimerization agonism. 0.3% of 340,000 active. P35372+P41143. activation, % at 9.3 µM. cells, luminescence; in the data active means activation above about 18%
HTR5A inv ag – inverse agonist of human HTR5A in OPRM1-OPRD1 counter-screen | P47898 | HTR5A cell line, luminescence, inverse agonism | inhibition, % at 9.3 µM | 0.083% of 340,000 active; in the data active means inhibition mostly above about 23%, no sharp cut-off; inactive means mostly below about 18%
Each line names hits and unclear results; the compound was inactive in the other large screens.

Cc1cccc2c1N(CCCOc1ccc(C(C)(C)C)cc1)C(=O)C2=O	MOR-DOR inv ag 30
O=C(Cn1cnc2ccc(Cl)cc2c1=O)c1cccs1	none
COC(=O)Nc1nc(-c2cc(Cl)ccc2Cl)cs1	MC4R ag barr 10
Clc1cc(Cl)cc(Nc2ncnc(-n3cccc3)n2)c1	MC4R ag barr 9.0 (no result: MOR-DOR inv ag, HTR5A ag ctr, OPRM1-OPRD1 ag, HTR5A inv ag)
O=C(Nc1cccc([N+](=O)[O-])c1)C1C2CC/C=C\CCC21 (stereo not drawn)	MC4R ag barr 8.9
CCN1CCN(C(=O)/C(C#N)=C/c2ccc(OC(F)F)cc2)CC1	none
CC1(C)O[C@@H]2[C@H](O1)[C@@H](CO)O[C@H]2n1ccc(=O)[nH]c1=O	none
C[C@@H]1CN([C@H](C)CO)C(=O)c2cc(C#Cc3ccccc3F)cnc2O[C@@H]1CN(C)S(=O)(=O)c1ccccc1F	none (no result: MOR-DOR inv ag, HTR5A ag ctr, OPRM1-OPRD1 ag, HTR5A inv ag)
COC(=O)C1CCN(C(=O)COC(=O)c2ccc(N3CCCC3=O)cc2)CC1	none
Cc1nc(NC(=O)/C=C/c2ccccc2)sc1C(=O)N1CCCCC1	none
Cc1ccc(C(=O)Sc2cccccc2=O)cc1	MOR-DOR inv ag 40, HTR5A inv ag 34
COc1ccccc1OCCC(=O)OCC(=O)Nc1ccc2c(c1)OCCO2	HTR5A ag ctr 8.6
COc1cc(NC(=O)c2ccccc2F)ccc1NC(=O)c1cc2ccccc2o1	MC4R ag barr 8.8
COc1ccc(S(=O)(=O)N2CCc3ccccc32)cc1C(=O)N1CCOCC1	none
CC(C)c1nnc(NC(=O)CCC(=O)Nc2ccc(Cl)cc2)s1	none
O=C(c1ccc(OC2CCN(Cc3ccc(F)cc3)CC2)cc1)N1CCCC1	HTR5A ag ctr 10
COC(=O)/C(=C1/Oc2ccc(C)cc2S1)C(F)(F)F	none
Cc1ccc(NC(=S)c2nc3ccccc3s2)cc1	none
Cc1cc([N+](=O)[O-])ccc1NC(=O)c1csc(C)c1C	HTR5A ag ctr 13
CCCCc1ccc(S(=O)(=O)NC(=O)C2(C)CCN2C(=O)CCc2cccs2)cc1 (stereo not drawn)	none (no result: MOR-DOR inv ag, HTR5A ag ctr, OPRM1-OPRD1 ag, HTR5A inv ag)
Cc1cc(=O)oc2cc(OCC(=O)c3ccc4c(c3)NC(=O)CO4)ccc12	none
Cc1ccc2[nH]cc(CCNC(=O)C3CCCO3)c2c1 (stereo not drawn)	HTR5A ag ctr 11
O=C(O)c1cccc2c1C(=O)c1ccccc1-2	none
Cc1ccccc1/C(N)=N/OC(=O)c1cccs1	HTR5A ag ctr 12
N/C(Cc1ccc(Cl)cc1)=N\OC(=O)c1ccc2ccccc2c1	HTR5A ag ctr 34, MC4R ag barr 9.2, OPRM1-OPRD1 ag 27
CCOC(=O)c1ccc(NC(=O)CCc2nc(-c3ccc(C)cc3)no2)cc1	MC4R ag barr 9.7
Cc1ccc(-n2ccc(=O)c(-c3ccnc(SCc4cccc(Cl)c4)n3)n2)cc1	MC4R ag barr 8.6
COc1ccc2nc(NC(=O)Cn3cnc4ccccc4c3=O)sc2c1	MC4R ag barr 8.3
CCOC(=O)c1c(C)oc2c(F)c(F)c(F)c(F)c2c1=O	MC4R antagonist 32.6
COc1ccc(NC(=O)CSc2nc3nc(C)cc(C)n3n2)cc1	none
O=C1C(=C(I)I)c2ccccc2-c2ccccc21	OPRM1-OPRD1 ag 41.3
OCC1(Cc2cccc(C(F)(F)F)c2)CCN(Cc2cc3ccccc3o2)CC1	MC4R ag barr 9.2
CCSc1nnc(NC(=O)Cn2cnc3c2c(=O)n(C)c(=O)n3C)s1	none (no result: MOR-DOR inv ag, HTR5A ag ctr, OPRM1-OPRD1 ag, HTR5A inv ag)
Cc1ccc(-c2cc(C(=O)O)c3cc(Br)ccc3n2)o1	none
COc1cc(C)ccc1OCc1cc(C(=O)N(C)CCCN2CCOCC2)no1	none
COC(=O)CCC(C)C1CCC2C3CCC4CC(O)CCC4(C)C3CC(O)C12C (stereo not drawn)	MC4R ag barr 9.6
O=C(Cc1n[nH]c(=O)c2ccccc12)OCC(=O)c1ccc(OC(F)F)cc1OC(F)F	none
CC(NC(=O)COC(=O)/C=C/c1ccc(Cl)cc1)c1ccccc1 (stereo not drawn)	none
COc1ccc(/C=N/NC(=O)c2ccncc2)cc1OC	none
O=C(NCCc1cccs1)C(c1ccccc1)c1ccccc1	none
O=C(O)CCc1ccc(-c2ccccc2)n1Cc1ccco1	HTR5A ag ctr 9.7
CCOC(=O)c1c(C)oc(=O)c(CC)c1O	none (no result: MOR-DOR inv ag, HTR5A ag ctr, OPRM1-OPRD1 ag, HTR5A inv ag)
O=C(N/N=C/c1cccc2ccccc12)c1ccc(CN2CCOCC2)cc1	HTR5A ag ctr 12
CN(CC(=O)NCc1ccco1)CC(=O)Nc1ccc(F)c(F)c1F	HTR5A ag ctr 11
OC1(c2ccc(Br)cc2)CN(c2ccccc2)C2=[N+]1CCS2 (stereo not drawn)	none
Cc1ccc(N(CC(=O)NCC2CCCO2)S(=O)(=O)c2ccccc2)c(C)c1 (stereo not drawn)	HTR5A ag ctr 14.0
CC1CCCC(NC(=O)CCC(=O)c2ccc(F)cc2)C1C (stereo not drawn)	none
O=C(CCOc1ccccc1)Nc1ccc(Br)cc1	none
COc1ccc(OCC(=O)Nc2cc(S(=O)(=O)N3CCCC3)ccc2Cl)cc1	MC4R ag barr 9.0
Cn1c(=O)c2ncn(CC(=O)Nc3ccc(N4CCOCC4)cc3)c2n(C)c1=O	none (no result: MOR-DOR inv ag, HTR5A ag ctr, OPRM1-OPRD1 ag, HTR5A inv ag)
CN(C)CCn1c2ccccc2c2nc3ccc([N+](=O)[O-])cc3cc21	MC4R ag barr 8.3 (no result: MOR-DOR inv ag, HTR5A ag ctr, OPRM1-OPRD1 ag, HTR5A inv ag)
CCCCN(C)CC(O)Cn1cc(/C=C/C(=O)c2ccc(C)cc2)c2ccccc21 (stereo not drawn)	MC4R ag barr 13
O=C(COc1ccc(Cl)cc1Br)Nc1cccc(S(=O)(=O)N2CCCC2)c1	HTR5A ag ctr 14
COc1ccc(C(=O)Nc2ccc(C(=O)OCC(=O)c3ccccc3)cc2)cc1	none
CC(C)(C)NC(=O)CSc1nc(-c2ccccc2)c(-c2ccccc2)[nH]1	MC4R ag barr 8.8
CC(Oc1ccccc1F)C(=O)Nc1ccc2ccccc2c1 (stereo not drawn)	HTR5A ag ctr 11
CC(C)Sc1nc2sccc2c(=O)n1-c1ccccc1	none
CCOC(=O)c1c(C)[nH]c(C(=O)COC(=O)c2oc3ccccc3c2C)c1C	MC4R ag barr 8.3
CCN(C(=O)CO/N=C/c1ccc(OC)cc1OC)c1c(N)n(Cc2ccccc2)c(=O)[nH]c1=O	none
CCCSc1cc(NCCOC(=O)CCC)c([N+](=O)[O-])c2nonc12	none
Cc1c(N=C/C=C/c2ccccc2)c(=O)n(-c2ccccc2)n1C	none
